Measured values: paper PMC11000255 (Journal of the American Chemical Society, 2024)
Where two headings read alike, the source gives them in different places.

Assays:
[1] = target: kynurenine-oxoglutarate transaminase 3 (KYAT3) (Homo sapiens, UniProt Q6YP21); assay: TMT18plex lysine ligandability profiling, KYAT3; format: binding; details: 100 μM, 8 h, breast cancer cells
Outline: (§1)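 Live MDA-MB-231 or MDA-MB-436 breast cancer cells were exposed to the test compound (100 µM, 8 h) or DMSO vehicle. Lysates (soluble and insoluble fractions) were chased with a desthiobiotin-tagged lysine-specific STP ester probe, trypsin-digested, streptavidin-enriched and quantified by TMTpro-18plex. Lysines had to be quantified in all biological triplicates and TMT channels. A lysine counted as liganded at ≥60% loss of probe enrichment relative to DMSO.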

nucleostemin (GNL3) = nucleostemin (GNL3) (Homo sapiens, UniProt Q9BVP2); assay: TMT18plex lysine ligandability profiling, GNL3; format: binding; details: 100 μM, 8 h, breast cancer cells
Outline: as §1

ABHD12 = target: T1, ABHD12 (Homo sapiens, UniProt Q8N2K0); assay: TMT18plex lysine ligandability profiling, ABHD12; format: binding; details: both MDA-MB-231 and MDA-MB-436 cell lines
T1 sequence (Q8N2K0 1-398): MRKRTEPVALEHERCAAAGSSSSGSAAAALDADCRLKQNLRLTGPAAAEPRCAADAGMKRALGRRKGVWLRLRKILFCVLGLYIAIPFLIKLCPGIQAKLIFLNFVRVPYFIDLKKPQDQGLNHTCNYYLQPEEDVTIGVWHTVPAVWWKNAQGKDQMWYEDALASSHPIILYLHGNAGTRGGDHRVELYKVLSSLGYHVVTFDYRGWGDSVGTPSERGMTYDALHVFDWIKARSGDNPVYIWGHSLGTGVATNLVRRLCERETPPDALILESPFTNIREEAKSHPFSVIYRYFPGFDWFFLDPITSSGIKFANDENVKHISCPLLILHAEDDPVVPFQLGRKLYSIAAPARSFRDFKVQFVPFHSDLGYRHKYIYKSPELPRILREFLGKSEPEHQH
Outline: as §1

PFKL = PFKL (Homo sapiens, UniProt P17858); assay: TMT18plex lysine ligandability profiling, PFKL; format: binding; details: 100 μM, 8 h, breast cancer cells
PFKP = PFKP (Homo sapiens, UniProt Q01813); assay: TMT18plex lysine ligandability profiling, PFKP; format: binding; details: 100 μM, 8 h, breast cancer cells
Outline: as §1

WT-ABHD12 = target: T2, WT-ABHD12 (Homo sapiens, UniProt Q8N2K0); assay: LC/MS-based LPS hydrolysis assay, WT-ABHD12 in HEK293T cell lysates; format: biochemical; details: read-out: apparent IC50, inhibition of LPS hydrolysis activity; WT-ABHD12
T2 sequence (Q8N2K0 1-398): T1 sequence (Q8N2K0 1-398)
Outline: (§2)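 Recombinant ABHD12 (WT, S246A and K373 mutants) was expressed in HEK293T cells and used as cell lysate. Lysate was preincubated with the test compound (single-point 100 µM, or a dose series; 1 h, 37 °C), then given 17:1 LPS substrate (100 µM, 20 min, 37 °C).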

K373R-ABHD12 = K373R-ABHD12 (Homo sapiens, UniProt Q8N2K0, K373R); assay: LC/MS-based LPS hydrolysis assay, K373R-ABHD12 in HEK293T cell lysates; format: biochemical; details: read-out: IC50, inhibition of LPS hydrolysis activity; K373R-ABHD12 mutant
Outline: as §2

MDA-MB-231 cells = assay: untargeted lipidomics profiling of treated cells; format: cell-based, human; details: 100 μM, 8 h
WT-PFKL = WT-PFKL (Homo sapiens, UniProt P17858); assay: enzyme-coupled F6P phosphorylation assay, WT-PFKL in HEK293T cell lysates; format: biochemical; details: read-out: apparent IC50, inhibition of PFKL activity
K681R-PFKL = K681R-PFKL (Homo sapiens, UniProt P17858, K681R); assay: enzyme-coupled F6P phosphorylation assay, K681R-PFKL; format: biochemical; details: read-out: IC50, inhibition of PFKL activity
K677R-PFKL = K677R-PFKL (Homo sapiens, UniProt P17858, K677R); assay: enzyme-coupled F6P phosphorylation assay, K677R-PFKL; format: biochemical; details: read-out: IC50, inhibition of PFKL activity
K677R/K681R-PFKL = K677R/K681R-PFKL (Homo sapiens, UniProt P17858, K677R/K681R); assay: enzyme-coupled F6P phosphorylation assay, K677R/K681R-PFKL double mutant; format: biochemical; details: read-out: IC50, inhibition of PFKL activity
K677R/K681R/K315R-PFKL = K677R/K681R/K315R-PFKL (Homo sapiens, UniProt P17858, K315R/K677R/K681R); assay: enzyme-coupled F6P phosphorylation assay, K677R/K681R/K315R-PFKL triple mutant; format: biochemical; details: read-out: IC50, inhibition of PFKL activity
WT-PFKP [2] = target: T3, WT-PFKP (Homo sapiens, UniProt Q01813); format: binding
T3 sequence (Q01813 1-784): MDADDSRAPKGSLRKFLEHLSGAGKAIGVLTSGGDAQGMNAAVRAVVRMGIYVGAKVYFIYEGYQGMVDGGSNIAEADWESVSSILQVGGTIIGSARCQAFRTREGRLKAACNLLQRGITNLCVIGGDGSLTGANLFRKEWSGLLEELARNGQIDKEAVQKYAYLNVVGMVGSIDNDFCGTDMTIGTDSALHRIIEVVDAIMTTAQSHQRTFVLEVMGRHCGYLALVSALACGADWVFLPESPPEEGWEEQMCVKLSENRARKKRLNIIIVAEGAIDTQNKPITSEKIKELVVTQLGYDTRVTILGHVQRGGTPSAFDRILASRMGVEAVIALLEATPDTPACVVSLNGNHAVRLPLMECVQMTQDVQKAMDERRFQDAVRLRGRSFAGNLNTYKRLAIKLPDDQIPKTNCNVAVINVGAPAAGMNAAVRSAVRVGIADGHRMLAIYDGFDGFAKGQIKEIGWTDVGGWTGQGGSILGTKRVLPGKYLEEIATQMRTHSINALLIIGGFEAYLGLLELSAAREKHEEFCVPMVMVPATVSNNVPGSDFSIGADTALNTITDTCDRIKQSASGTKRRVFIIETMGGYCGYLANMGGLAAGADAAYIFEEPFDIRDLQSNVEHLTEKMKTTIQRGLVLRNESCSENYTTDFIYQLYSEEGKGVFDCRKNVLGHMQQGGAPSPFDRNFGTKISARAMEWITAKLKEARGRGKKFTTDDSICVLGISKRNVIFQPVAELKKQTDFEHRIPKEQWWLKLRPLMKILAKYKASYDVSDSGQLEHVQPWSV

WT-PFKP [3] = target: T3, WT-PFKP; assay: F6P phosphorylation assay, WT-PFKP in HEK293T cell lysates; format: biochemical; details: read-out: IC50, inhibition of PFKP activity
K688R-PFKP = K688R-PFKP (Homo sapiens, UniProt Q01813, K688R); assay: F6P phosphorylation assay, K688R-PFKP in HEK293T cell lysates; format: biochemical; details: read-out: IC50, inhibition of PFKP activity; K688R-PFKP variant
Chain of K688R-PFKP (Q01813 whole entry K688R): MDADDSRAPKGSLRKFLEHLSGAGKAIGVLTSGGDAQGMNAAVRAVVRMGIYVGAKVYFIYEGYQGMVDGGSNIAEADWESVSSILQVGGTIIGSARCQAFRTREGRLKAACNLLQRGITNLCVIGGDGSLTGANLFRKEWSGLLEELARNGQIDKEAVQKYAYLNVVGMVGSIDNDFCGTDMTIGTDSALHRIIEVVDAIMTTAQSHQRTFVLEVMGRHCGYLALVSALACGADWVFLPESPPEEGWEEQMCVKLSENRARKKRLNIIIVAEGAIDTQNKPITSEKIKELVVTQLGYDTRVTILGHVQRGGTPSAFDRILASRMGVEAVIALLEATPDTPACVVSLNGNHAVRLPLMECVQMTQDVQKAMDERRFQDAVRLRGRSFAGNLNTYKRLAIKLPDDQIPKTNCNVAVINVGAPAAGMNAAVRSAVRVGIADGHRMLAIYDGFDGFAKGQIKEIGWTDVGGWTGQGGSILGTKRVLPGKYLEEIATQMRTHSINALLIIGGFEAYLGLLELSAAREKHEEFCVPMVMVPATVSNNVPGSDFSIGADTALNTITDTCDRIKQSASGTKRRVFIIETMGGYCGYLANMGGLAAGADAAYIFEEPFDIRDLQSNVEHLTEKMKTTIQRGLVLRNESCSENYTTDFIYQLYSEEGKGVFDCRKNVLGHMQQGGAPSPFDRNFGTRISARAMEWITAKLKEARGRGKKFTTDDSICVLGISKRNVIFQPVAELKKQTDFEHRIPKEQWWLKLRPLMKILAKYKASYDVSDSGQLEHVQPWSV

Chain of PFKL (P17858 whole entry): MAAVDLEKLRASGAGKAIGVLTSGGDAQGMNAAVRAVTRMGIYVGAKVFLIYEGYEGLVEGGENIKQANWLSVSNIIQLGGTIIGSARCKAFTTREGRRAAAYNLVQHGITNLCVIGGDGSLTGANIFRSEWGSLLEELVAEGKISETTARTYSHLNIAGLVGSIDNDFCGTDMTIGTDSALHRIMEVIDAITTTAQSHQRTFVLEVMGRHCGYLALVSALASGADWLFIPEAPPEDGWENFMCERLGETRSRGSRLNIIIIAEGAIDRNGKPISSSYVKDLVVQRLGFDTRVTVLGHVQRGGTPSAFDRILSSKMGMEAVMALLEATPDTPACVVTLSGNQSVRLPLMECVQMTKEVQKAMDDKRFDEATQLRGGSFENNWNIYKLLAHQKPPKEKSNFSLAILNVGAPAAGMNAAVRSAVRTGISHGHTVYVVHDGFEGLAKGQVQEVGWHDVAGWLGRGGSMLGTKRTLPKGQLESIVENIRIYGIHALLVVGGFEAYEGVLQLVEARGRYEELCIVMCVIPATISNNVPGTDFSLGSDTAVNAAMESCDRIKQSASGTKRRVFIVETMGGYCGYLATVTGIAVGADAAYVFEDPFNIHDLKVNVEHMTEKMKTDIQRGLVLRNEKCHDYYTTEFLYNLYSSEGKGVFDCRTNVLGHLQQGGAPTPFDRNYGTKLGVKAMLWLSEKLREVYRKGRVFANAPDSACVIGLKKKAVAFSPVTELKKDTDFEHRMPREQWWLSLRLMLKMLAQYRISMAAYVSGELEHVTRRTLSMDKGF
Chain of K677R-PFKL (P17858 whole entry K677R): as the sequence (P17858 whole entry) above, with K677R counted along it
Chain of K677R/K681R-PFKL (P17858 whole entry K677R/K681R): as the sequence (P17858 whole entry) above, with K677R, K681R counted along it
Chain of kynurenine-oxoglutarate transaminase 3 (KYAT3) (Q6YP21 whole entry): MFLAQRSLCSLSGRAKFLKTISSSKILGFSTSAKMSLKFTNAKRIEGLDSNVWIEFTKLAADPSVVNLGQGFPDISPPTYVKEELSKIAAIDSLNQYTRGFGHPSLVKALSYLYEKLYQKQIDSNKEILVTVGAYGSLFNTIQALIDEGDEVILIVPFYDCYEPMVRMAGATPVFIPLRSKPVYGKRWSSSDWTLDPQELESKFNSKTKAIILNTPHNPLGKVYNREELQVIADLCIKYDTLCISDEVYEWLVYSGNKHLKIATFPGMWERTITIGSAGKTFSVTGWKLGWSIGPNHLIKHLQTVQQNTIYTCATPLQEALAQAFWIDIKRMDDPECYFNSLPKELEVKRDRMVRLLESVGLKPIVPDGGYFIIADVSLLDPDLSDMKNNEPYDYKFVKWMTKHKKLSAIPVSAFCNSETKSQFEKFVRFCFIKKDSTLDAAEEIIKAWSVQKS
Chain of K681R-PFKL (P17858 whole entry K681R): as the sequence (P17858 whole entry) above, with K681R counted along it
Chain of K677R/K681R/K315R-PFKL (P17858 whole entry K315R/K677R/K681R): as the sequence (P17858 whole entry) above, with K315R, K677R, K681R counted along it
Chain of nucleostemin (GNL3) (Q9BVP2 whole entry): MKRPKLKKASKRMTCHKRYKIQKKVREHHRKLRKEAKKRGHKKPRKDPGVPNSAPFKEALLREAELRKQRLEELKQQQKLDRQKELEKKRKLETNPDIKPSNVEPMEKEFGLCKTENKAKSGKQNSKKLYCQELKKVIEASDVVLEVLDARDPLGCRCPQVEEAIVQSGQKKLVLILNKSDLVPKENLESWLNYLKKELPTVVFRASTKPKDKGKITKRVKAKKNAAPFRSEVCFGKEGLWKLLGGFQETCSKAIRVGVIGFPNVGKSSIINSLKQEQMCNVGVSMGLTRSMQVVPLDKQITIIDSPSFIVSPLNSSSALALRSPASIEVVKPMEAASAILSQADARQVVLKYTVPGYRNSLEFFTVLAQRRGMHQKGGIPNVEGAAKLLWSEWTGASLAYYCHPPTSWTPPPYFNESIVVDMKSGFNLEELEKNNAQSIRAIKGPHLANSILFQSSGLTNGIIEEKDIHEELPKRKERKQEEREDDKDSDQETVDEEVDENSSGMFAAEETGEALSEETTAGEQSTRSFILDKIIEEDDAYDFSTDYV
Chain of WT-PFKL (P17858 whole entry): as the sequence (P17858 whole entry) above
Chain of K373R-ABHD12 (Q8N2K0 whole entry K373R): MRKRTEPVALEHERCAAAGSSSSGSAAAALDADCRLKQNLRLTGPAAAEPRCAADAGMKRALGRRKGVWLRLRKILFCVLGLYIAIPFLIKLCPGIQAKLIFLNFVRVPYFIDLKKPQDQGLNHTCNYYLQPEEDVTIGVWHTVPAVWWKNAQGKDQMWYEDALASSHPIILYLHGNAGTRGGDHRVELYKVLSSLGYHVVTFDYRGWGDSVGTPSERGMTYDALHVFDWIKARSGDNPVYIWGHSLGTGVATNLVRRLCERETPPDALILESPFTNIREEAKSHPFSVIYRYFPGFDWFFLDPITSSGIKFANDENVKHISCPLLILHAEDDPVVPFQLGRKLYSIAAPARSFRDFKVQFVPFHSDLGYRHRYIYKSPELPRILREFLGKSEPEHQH

ligandability of K330 in KYAT3 [1]: 28%
ligandability of K20 in GNL3 (nucleostemin (GNL3)): 74%
ligandability of K373 in ABHD12 (ABHD12): 66%
ligandability of K677 in PFKL (PFKL): 65%
ligandability of K681 in PFKL (PFKL): 60%
ligandability of K688 in PFKP (PFKP): 60%
IC50 (WT-ABHD12): 18.1 µM
IC50 (K373R-ABHD12): > 100 µM
IC50 (WT-PFKL): 4.6 µM
IC50 (K681R-PFKL): 7 µM
IC50 (K677R-PFKL): 8.6 µM
IC50 (K677R/K681R-PFKL): 78.5 µM
IC50 (K677R/K681R/K315R-PFKL): > 100 µM
fold reduction in potency versus enantiomer (+)-guadial B (WT-PFKP [2]; P1 probe labeling blockade): ~10 fold
IC50 (WT-PFKP [2]; read-out: apparent IC50, blockade of P1 probe labeling, WT-PFKP): 13.8 µM
IC50 (WT-PFKP [3]): 3.8 µM
IC50 (K688R-PFKP): > 100 µM
Compound: CC1(C)[C@@H]2C[C@H]3[C@H](c4ccccc4)c4c(O)c(C=O)c(O)c(C=O)c4O[C@@]3(C)[C@H]1C2 [(−)-guadial B]
levels of monoacylglycerophosphoserine LPS(18:0) (MDA-MB-231 cells): significantly elevated levels
levels of stearic acid FA(18:0) (MDA-MB-231 cells): concurrent reduction
